Published values of several laboratories.
Compare with care: the assays were run in different laboratories.
Cell line: MCF7
Effect on: cell growth or viability

| SMILES | assay | conditions | GI50 [nM] |
| --- | --- | --- | --- |
| COc1ccc(C(=O)/C=C/c2cc3c(cc2Br)OCO3)cc1S(N)(=O)=O | SRB | 48 h | 3800 |
| COc1cc2c(OC)nc3c4cc5c(cc4cc(OCCCN4CCC(N6CCCCC6)CC4)c3c2cc1OC)OCO5 | MTT | 72 h | 1500 |
| COc1cccc(Oc2ccccc2NC(=O)CNC(=O)c2cccc3ccccc23)c1 | SRB | 48 h | 100 |
| COc1cc(C(CC(=O)c2ccc(Br)cc2)NCCc2ccc(O)c(O)c2)ccc1O (stereo not drawn) | MTT | – | 20 |
| COc1ccc(C(=O)/C=C/c2cccc3ccccc23)cc1S(N)(=O)=O | SRB | 48 h | 2100 |
| COc1cc2c(Nc3ccc(Br)cc3F)ncnc2cc1OCC1CCN(C)CC1 | MTT | 72 h | 250 |
| COc1ccc(-c2ccc(-c3ccc(C(=N)N)nc3)s2)cc1 | SRB | – | 1740 |
| COc1ccc(C(=O)/C=C/c2ccc3ccccc3c2)cc1S(N)(=O)=O | SRB | 48 h | 1600 |
| COc1cccc2c1C(=O)c1c(O)c3c(c(O)c1C2=O)C[C@@](O)(C(=O)CO)C[C@@H]3O[C@H]1C[C@H](N)[C@H](O)[C@H](C)O1 | MTT | – | 20 |
| CCN(CC)CCCOc1cc2cc3c(cc2c2nc(OC)c4cc(OC)c(OC)cc4c12)OCO3 | MTT | 72 h | 23000 |
| CC(=O)c1c(C)c2cnc(Nc3ccc(N4CCNCC4)cn3)nc2n(C2CCCC2)c1=O | resazurin | – | 150 |
| COc1cc2c(OC)nc3c4cc5c(cc4cc(O)c3c2cc1OC)OCO5 | MTT | 72 h | 13000 |
| COc1cc(C(CC(=O)c2ccc(C(C)(C)C)cc2)NCCc2ccc(O)c(O)c2)ccc1O (stereo not drawn) | MTT | – | 2600 |
| COc1cc2c(OC)nc3c4cc5c(cc4cc(OCCCN4CCCC4)c3c2cc1OC)OCO5 | MTT | 72 h | 8600 |
| COc1ccc(C(=O)/C=C/c2ccccc2Br)cc1S(N)(=O)=O | SRB | 48 h | 2900 |
| COc1cc2c(cc1O)CC[C@@H]1[C@@H]2CC[C@]2(C)[C@@H](O)CC[C@@H]12 | SRB | 96 h | 600 |
| COc1ccc(C(=O)/C=C/c2ccc(Cl)c(Cl)c2)cc1S(N)(=O)=O | SRB | 48 h | 1100 |
| COc1cc(C(CC(N)=O)NCCc2ccc(O)c(O)c2)ccc1O (stereo not drawn) | MTT | – | 26200 |
